Measurements published in ChEMBL document CHEMBL1944602, “Synthesis and biological characterisation of sirtuin inhibitors based on the tenovins” (Bioorg Med Chem, 2012).
The source made the active and inactive calls. No cut-off for these calls is given here.

Assays:
[1] = Solubility of the compound in water by UV spectrophotometry; type: physicochemical
Summary of the method: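 Extinction coefficient from absorbance at 273 nm of a 7-point 2-fold dilution series in acetonitrile; DMSO used first where needed. Coefficient taken from the slope of absorbance against molar concentration. Used to find the actual concentration of a nominal 100 µM aqueous solution made from 40 mM DMSO stock.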

[2] = target: T1, NAD-dependent protein deacetylase sirtuin-2 (Homo sapiens, UniProt Q8IXJ6); test: Inhibition of recombinant human SitT2 by Fluor de Lys fluorescence assay
T1 sequence (Q8IXJ6 whole entry): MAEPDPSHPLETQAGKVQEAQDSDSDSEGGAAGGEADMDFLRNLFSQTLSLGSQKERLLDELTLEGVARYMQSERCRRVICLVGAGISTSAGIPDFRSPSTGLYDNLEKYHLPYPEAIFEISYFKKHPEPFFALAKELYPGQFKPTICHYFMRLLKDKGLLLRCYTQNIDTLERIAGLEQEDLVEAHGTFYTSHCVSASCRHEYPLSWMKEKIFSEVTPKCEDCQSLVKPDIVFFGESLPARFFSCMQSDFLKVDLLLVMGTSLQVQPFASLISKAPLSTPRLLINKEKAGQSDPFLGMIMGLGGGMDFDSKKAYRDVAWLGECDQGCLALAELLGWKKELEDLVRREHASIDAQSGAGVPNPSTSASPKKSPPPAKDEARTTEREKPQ

[3] = target: T2, NAD-dependent protein deacetylase sirtuin-1 (Homo sapiens) (UniProt Q96EB6); test: Inhibition of recombinant human SitT1 at 60 uM by Fluor de Lys fluorescence assay
T2 sequence (whole entry): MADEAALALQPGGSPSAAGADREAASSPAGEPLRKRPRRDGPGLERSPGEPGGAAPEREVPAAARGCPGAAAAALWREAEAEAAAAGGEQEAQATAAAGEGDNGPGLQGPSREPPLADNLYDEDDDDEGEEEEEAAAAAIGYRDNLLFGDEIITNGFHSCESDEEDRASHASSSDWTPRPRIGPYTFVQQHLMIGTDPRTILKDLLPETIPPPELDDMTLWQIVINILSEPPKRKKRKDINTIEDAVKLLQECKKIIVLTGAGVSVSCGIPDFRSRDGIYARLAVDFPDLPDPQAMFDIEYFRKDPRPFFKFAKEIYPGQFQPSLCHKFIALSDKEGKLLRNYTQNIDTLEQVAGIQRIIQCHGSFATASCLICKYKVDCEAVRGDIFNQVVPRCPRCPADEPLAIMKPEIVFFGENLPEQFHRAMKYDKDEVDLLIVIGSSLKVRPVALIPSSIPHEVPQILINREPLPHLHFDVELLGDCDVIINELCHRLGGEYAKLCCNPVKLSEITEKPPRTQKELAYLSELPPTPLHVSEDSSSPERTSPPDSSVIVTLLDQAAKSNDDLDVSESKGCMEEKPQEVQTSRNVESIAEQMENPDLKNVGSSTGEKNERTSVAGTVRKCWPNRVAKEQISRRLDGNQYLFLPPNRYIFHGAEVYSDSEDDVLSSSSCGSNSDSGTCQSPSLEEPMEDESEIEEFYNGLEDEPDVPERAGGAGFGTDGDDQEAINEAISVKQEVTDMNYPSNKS
Summary of the method: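 Human recombinant SirT1 deacetylation measured with the Fluor de Lys fluorescence kit at a fixed 60 µM inhibitor. Tested on two separate occasions; percent inhibition reported as a mean weighted to the standard error.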

[4] = target: T3, NAD-dependent protein deacetylase sirtuin-1 (Homo sapiens, UniProt Q96EB6); test: Inhibition of recombinant human SitT1 by Fluor de Lys fluorescence assay
T3 sequence (Q96EB6 whole entry): T2 sequence (whole entry)

[5] = target: T2, NAD-dependent protein deacetylase sirtuin-1 (Homo sapiens); test: Inhibition of SirT1 assessed as increase in p53 expression in human MCF7 cells at 10 uM after 6 hrs by Western blotting; type: cell-based
Summary of the method: (§1)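 MCF-7 cells grown in DMEM with 10% FCS and gentamycin, seeded at 2 × 10⁵ per well on collagen-coated plates and incubated 42 h at 37 °C in 5% CO2. Compound in DMSO was added for 6 h. Lysis in LDS buffer, protein equalised by BCA, 4–12% bis-tris SDS-PAGE, PVDF blot. Total p53 detected with DO.1, PCNA as loading control, ECL detection. Scored semi-quantitatively against untreated level.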

[6] = target: T2, NAD-dependent protein deacetylase sirtuin-1 (Homo sapiens); test: Inhibition of SirT1 assessed as increase in p53 expression in human MCF7 cells at 5 uM after 6 hrs by Western blotting; type: cell-based; summary of the method: as §1
[7] = target: T2, NAD-dependent protein deacetylase sirtuin-1 (Homo sapiens); test: Inhibition of SirT1 assessed as increase in p53 expression in human MCF7 cells at 2 uM after 6 hrs by Western blotting; type: cell-based; summary of the method: as §1
[8] = Cytotoxicity against human H1299 cells at 30 uM; type: cell-based; settings: nci-h1299, 30 µM
[9] = target: T2, NAD-dependent protein deacetylase sirtuin-1 (Homo sapiens); test: Inhibition of SirT1 in human ARN8 cells assessed as p53 activation at 10 uM by beta-galactosidase reporter gene assay; type: cell-based
Summary of the method: (§2)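 p53-dependent transcription measured with a beta-galactosidase reporter in ARN8 cells, run in triplicate. Read-out is the ratio of signal in treated cells to DMSO-control cells, given to 2 significant figures; a positive or negative activity call is also recorded.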

[10] = target: T2, NAD-dependent protein deacetylase sirtuin-1 (Homo sapiens); test: Inhibition of SirT1 in human ARN8 cells assessed as p53 activation at 5 uM by beta-galactosidase reporter gene assay; type: cell-based; summary of the method: as §2
[11] = Drug metabolism in human H1299 cells after 16 hrs by mass spectrophotometry; type: ADME, cell-based; settings: nci-h1299, 16 h
[12] = target: T2, NAD-dependent protein deacetylase sirtuin-1 (Homo sapiens); test: Inhibition of SirT1 in human ARN8 cells assessed as p53 activation at 20 uM by beta-galactosidase reporter gene assay relative to control; type: cell-based; summary of the method: as §2
[13] = target: T2, NAD-dependent protein deacetylase sirtuin-1 (Homo sapiens); test: Inhibition of SirT1 in human ARN8 cells assessed as p53 activation at 10 uM by beta-galactosidase reporter gene assay relative to control; type: cell-based; summary of the method: as §2
[14] = target: T2, NAD-dependent protein deacetylase sirtuin-1 (Homo sapiens); test: Inhibition of SirT1 in human ARN8 cells assessed as p53 activation at 5 uM by beta-galactosidase reporter gene assay relative to control; type: cell-based; summary of the method: as §2
[15] = Cytotoxicity against human ARN8 cells at 20 uM; type: cell-based; settings: arn8, 20 µM
[16] = Cytotoxicity against human H1299 cells at 20 uM; type: cell-based; settings: nci-h1299, 20 µM

Structure (SMILES)	solubility [1] [µg/mL]	IC50 [2] [µM]	inhibition [3] [%]	IC50 [4] [µM]	inhibition [5]	inhibition [6]	inhibition [7]	Activity [8]	inhibition [9]	inhibition [10]	Drug metabolism [11]	fold change (FC) [12]	fold change (FC) [13]	fold change (FC) [14]	Activity [15]	Activity [16]
CN(C)CCCC(=O)Nc1ccc(NC(=S)NC(=O)c2ccc(C(C)(C)C)cc2)cc1.Cl	0.57	12.8	85.2	35.8	Active	Active	inactive	–	–	–	–	–	–	–	–	–
CN(C)CCCCC(=O)Nc1ccc(NC(=S)NC(=O)c2ccc(C(C)(C)C)cc2)cc1.Cl	0.74	–	73.9	–	Active	Active	Active	Toxic	Active	Active	Active	–	–	–	–	–
CCCCc1ccc(C(=O)NC(=S)Nc2ccc(NC(=O)CCCCN(C)C)cc2)cc1.Cl	–	8.6	56.3	46.3	–	–	–	Toxic	inactive	inactive	–	0.28	0.93	0.91	Toxic	Toxic
CN(C)CCOCCOCCOCCOCCOCC(=O)Nc1ccc(NC(=S)NC(=O)c2ccc(C(C)(C)C)cc2)cc1.Cl	> 1.34	> 90	29.6	> 60	inactive	inactive	inactive	–	–	–	–	–	–	–	–	–
